pIC50: −log10 of the molar value.
What was measured:
[1] = target: T1, Polyunsaturated fatty acid 5-lipoxygenase (Homo sapiens) (UniProt P09917); test: Inhibition of human recombinant 5-LO expressed in Escherichia coli BL21 using arachidonic acid as substrate assessed as residual activity at 10 uM after 10 mins
T1 sequence (whole entry): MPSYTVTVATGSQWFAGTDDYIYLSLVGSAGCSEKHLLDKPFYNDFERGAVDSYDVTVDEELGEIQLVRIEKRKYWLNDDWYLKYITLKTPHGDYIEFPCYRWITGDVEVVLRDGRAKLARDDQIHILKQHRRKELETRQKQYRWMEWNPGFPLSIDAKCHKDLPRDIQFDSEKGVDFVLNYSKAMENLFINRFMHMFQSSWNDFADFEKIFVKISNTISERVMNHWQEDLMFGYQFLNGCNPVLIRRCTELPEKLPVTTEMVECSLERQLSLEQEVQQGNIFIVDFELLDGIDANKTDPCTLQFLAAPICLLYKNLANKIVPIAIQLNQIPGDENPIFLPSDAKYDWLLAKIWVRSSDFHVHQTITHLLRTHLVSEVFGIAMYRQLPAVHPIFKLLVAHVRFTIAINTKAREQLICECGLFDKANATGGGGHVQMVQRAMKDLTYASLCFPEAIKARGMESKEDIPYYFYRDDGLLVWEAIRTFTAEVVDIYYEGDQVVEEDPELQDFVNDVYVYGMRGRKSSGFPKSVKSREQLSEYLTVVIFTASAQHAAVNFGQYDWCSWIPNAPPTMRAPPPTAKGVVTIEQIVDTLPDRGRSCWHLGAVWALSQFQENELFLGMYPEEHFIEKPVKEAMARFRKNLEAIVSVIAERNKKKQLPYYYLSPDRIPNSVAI

[2] = target: T1, Polyunsaturated fatty acid 5-lipoxygenase (Homo sapiens); test: Inhibition of 5-LO in human PMNL using arachidonic acid as substrate assessed as residual activity at 10 uM preincubated for 15 mins
Procedure, shortened: (§1)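 PMNL were isolated from buffy coats by dextran sedimentation, Nycoprep centrifugation and hypotonic lysis of erythrocytes, then resuspended in PBS pH 7.4 with 1 mg/mL glucose and 1 mM CaCl₂. Cells were pre-incubated with compound for 15 min at 37 °C, then stimulated with A23187 plus AA for 10 min at 37 °C. 15-LO comes from eosinophils and 12-LO from adhering platelets in the preparation. After methanol/HCl stop and PGB₁ addition, metabolites were extracted and quantified by HPLC. Mean ± S.E.M., n = 3–4.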

[3] = target: T2, Polyunsaturated fatty acid lipoxygenase ALOX12 (Homo sapiens) (UniProt P18054); test: Inhibition of 12-LO in human PMNL using arachidonic acid as substrate assessed as residual activity at 10 uM preincubated for 15 mins; procedure, shortened: as §1
T2 sequence (whole entry): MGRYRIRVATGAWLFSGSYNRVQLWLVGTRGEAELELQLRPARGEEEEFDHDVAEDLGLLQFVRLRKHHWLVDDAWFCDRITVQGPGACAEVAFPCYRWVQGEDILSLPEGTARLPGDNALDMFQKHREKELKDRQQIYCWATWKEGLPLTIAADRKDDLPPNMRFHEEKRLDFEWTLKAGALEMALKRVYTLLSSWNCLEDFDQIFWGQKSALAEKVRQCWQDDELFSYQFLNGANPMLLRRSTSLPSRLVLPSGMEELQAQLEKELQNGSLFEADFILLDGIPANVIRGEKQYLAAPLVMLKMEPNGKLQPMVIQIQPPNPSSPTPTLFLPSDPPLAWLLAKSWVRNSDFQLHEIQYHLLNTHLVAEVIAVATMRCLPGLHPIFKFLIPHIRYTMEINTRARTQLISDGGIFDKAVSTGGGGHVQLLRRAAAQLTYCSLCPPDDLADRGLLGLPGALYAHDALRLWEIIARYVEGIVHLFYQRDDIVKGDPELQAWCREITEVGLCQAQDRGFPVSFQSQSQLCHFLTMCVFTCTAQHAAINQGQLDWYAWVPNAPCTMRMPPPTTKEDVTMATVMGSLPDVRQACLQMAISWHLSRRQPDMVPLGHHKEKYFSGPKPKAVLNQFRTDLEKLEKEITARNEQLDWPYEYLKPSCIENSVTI

[4] = target: T3, Polyunsaturated fatty acid 5-lipoxygenase (Homo sapiens, UniProt P09917); test: Inhibition of 5-LO in human PMNL using arachidonic acid as substrate preincubated for 15 mins; procedure, shortened: as §1
T3 sequence (P09917 whole entry): T1 sequence (whole entry)

[5] = target: T4, Polyunsaturated fatty acid lipoxygenase ALOX15 (Homo sapiens) (UniProt P16050); test: Inhibition of 15-LO in human PMNL using arachidonic acid as substrate assessed as residual activity at 10 uM preincubated for 15 mins; procedure, shortened: as §1
T4 sequence (whole entry): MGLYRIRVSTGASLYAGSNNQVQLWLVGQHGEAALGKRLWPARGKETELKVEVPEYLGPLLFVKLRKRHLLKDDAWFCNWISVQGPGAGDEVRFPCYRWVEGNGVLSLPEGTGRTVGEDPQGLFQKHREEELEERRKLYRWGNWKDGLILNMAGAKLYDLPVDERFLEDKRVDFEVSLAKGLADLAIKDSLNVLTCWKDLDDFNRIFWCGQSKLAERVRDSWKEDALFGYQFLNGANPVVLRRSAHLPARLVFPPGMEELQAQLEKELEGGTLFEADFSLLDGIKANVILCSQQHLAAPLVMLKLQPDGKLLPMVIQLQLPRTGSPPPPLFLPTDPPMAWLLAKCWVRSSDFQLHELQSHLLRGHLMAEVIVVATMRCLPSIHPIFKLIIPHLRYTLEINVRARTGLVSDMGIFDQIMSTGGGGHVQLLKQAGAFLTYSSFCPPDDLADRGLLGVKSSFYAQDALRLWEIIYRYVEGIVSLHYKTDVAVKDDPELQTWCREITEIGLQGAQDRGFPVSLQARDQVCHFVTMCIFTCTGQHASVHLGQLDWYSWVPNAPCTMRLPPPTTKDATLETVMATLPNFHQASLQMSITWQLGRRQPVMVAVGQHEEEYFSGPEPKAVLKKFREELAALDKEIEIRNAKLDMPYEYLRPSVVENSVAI

[6] = target: T3, Polyunsaturated fatty acid 5-lipoxygenase; test: Inhibition of human recombinant 5-LO expressed in Escherichia coli BL21 using arachidonic acid as substrate after 10 mins
Procedure, shortened: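 Purified 5-LO was diluted in PBS/EDTA and pre-incubated with compound for 5–10 min at 4 °C, then pre-warmed for 30 s at 37 °C. The reaction was started with 2 mM CaCl₂ plus AA, run 10 min at 37 °C and stopped with ice-cold methanol. Products were analysed by HPLC.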

[7] = target: T5, Polyunsaturated fatty acid lipoxygenase ALOX15 (Homo sapiens, UniProt P16050); test: Inhibition of 15-LO in human PMNL using arachidonic acid as substrate preincubated for 15 mins; procedure, shortened: as §1
T5 sequence (P16050 whole entry): T4 sequence (whole entry)

[8] = target: T6, Polyunsaturated fatty acid lipoxygenase ALOX12 (Homo sapiens, UniProt P18054); test: Inhibition of 12-LO in human PMNL using arachidonic acid preincubated for 15 mins; procedure, shortened: as §1
T6 sequence (P18054 whole entry): T2 sequence (whole entry)

[9] = target: T3, Polyunsaturated fatty acid 5-lipoxygenase; test: Competitive inhibition of human recombinant 5-LO expressed in Escherichia coli BL21 using 40 uM of arachidonic acid as substrate preincubated for 15 mins measured after 10 mins
Procedure, shortened: (§2)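 Purified 5-LO was pre-incubated with inhibitor or vehicle (0.1% DMSO) for 15 min at 4 °C, then warmed for 30 s at 37 °C. The reaction was started with 2 mM CaCl₂ plus AA at 2.5, 5, 10, 20 or 40 µM and run 10 min at 37 °C. Products were analysed by HPLC. Results are % of uninhibited control, mean ± S.E.M., n = 3.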

[10] = target: T3, Polyunsaturated fatty acid 5-lipoxygenase; test: Competitive inhibition of human recombinant 5-LO expressed in Escherichia coli BL21 using 5 uM of arachidonic acid as substrate preincubated for 15 mins measured after 10 mins; procedure, shortened: as §2

Activity [1] | Activity [2] | Activity [3] | pIC50 [4] | Activity [5] | pIC50 [6] | pIC50 [7] | pIC50 [8] | pIC50 [9] | pIC50 [10] | SMILES
95.2% | 90.4% | 85.2% | < 5.00 | 87.3% | < 5.00 | – | – | – | – | O=C1C=C(O)C(=O)C(CC2CCCCC2)=C1O
14.2% | 15.9% | 89.8% | 5.52 | 185% | 5.85 | < 5.00 | < 5.00 | – | – | CCCCCCC1=CC(=O)C(O)=CC1=O
47.6% | 60% | 77% | < 5.00 | 116% | 5.03 | – | – | – | – | Oc1ccc(Cc2ccccc2)c(O)c1
110% | 103% | 84% | < 5.00 | 96.4% | < 5.00 | – | – | – | – | COC1=CC(=O)C(O)=C(Cc2ccccc2)C1=O
84.3% | 64.1% | 90.1% | < 5.00 | 108% | < 5.00 | – | – | – | – | O=[N+]([O-])c1cccc(-c2ccc(O)cc2O)c1
30.8% | 74.1% | 46.2% | < 5.00 | 79.8% | 6.10 | – | – | – | – | O=C1C=C(c2cccc3c2oc2ccccc23)C(=O)C=C1O
37.2% | 8.9% | 79.2% | 5.64 | 191% | 5.13 | < 5.00 | < 5.00 | – | – | Oc1ccc(Cc2ccc3ccccc3c2)c(O)c1
15.4% | 10.5% | 91.4% | 5.68 | 58.3% | 5.49 | < 5.00 | < 5.00 | – | – | Oc1ccc(-c2cccc3c2Sc2ccccc2S3)c(O)c1
8% | 61.3% | 60.9% | < 5.00 | 116% | 5.34 | – | – | – | – | O=C1C=C(c2cccc([N+](=O)[O-])c2)C(=O)C=C1O
8.7% | 5.3% | 71.9% | 5.64 | 147% | 6.11 | < 5.00 | < 5.00 | 6.51 | 6.01 | O=C1C=C(Cc2ccc3ccccc3c2)C(=O)C=C1O
74.3% | 93.3% | 95.4% | < 5.00 | 132% | < 5.00 | – | – | – | – | O=C1C=C(Cc2ccccc2)C(=O)C=C1O
25.6% | 18.6% | 69.3% | 5.55 | 110% | 5.34 | < 5.00 | < 5.00 | – | – | CCCCCCc1ccc(O)cc1O [HEXYLRESORCINOL]
92.3% | 56.1% | 76.4% | < 5.00 | 89.5% | < 5.00 | – | – | – | – | COC1=CC(=O)C(O)=C(Cc2ccc3ccccc3c2)C1=O
100% | 92.8% | 115% | < 5.00 | 115% | < 5.00 | – | – | – | – | Oc1ccc(-c2csc3ccccc23)c(O)c1
51% | 5.4% | 60.9% | 6.24 | 87.9% | 4.96 | < 5.00 | < 5.00 | – | – | O=C1C=C(O)C(=O)C(CC2CCC3CCCCC3C2)=C1O (stereo not drawn)
57.4% | 42.4% | 96% | 5.17 | 108% | < 5.00 | < 5.00 | < 5.00 | – | – | O=C(Cc1ccc2ccccc2c1)c1ccc(O)cc1O
9.4% | 22.7% | 72.3% | 5.38 | 106% | 5.55 | < 5.00 | < 5.00 | – | – | Oc1ccc(-c2ccccc2)c(O)c1
7.1% | 21.2% | 73.1% | 5.17 | 47.9% | 6.55 | – | – | – | – | COC1=CC(=O)C(Oc2ccc3ccccc3c2)=CC1=O
30.7% | 84.1% | 93.3% | < 5.00 | 182% | 5.20 | – | – | – | – | Oc1ccc(-c2cccc3c2oc2ccccc23)c(O)c1
45.2% | 74% | 81.1% | < 5.00 | 80.9% | 5.05 | – | – | – | – | O=C1C=C(Cc2ccc3cc(C(=O)O)ccc3c2)C(=O)C=C1O
